Reference: PMC9134258 (ACS Omega, 2022)
Values belong to the compound of their own block, whether it stands above or below them.

Key:
[1] = target: recombinant ALK kinase domain (aa 1073–1410) (Homo sapiens, UniProt Q9UM73); assay: ELISA-based in vitro kinase assay, recombinant ALK; assay type: biochemical; settings: 300 μM ATP
In short: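 Purified recombinant ALK kinase domain (aa 1073–1410), wild type or L1196M, was incubated with test compound and Mg++-ATP, then loaded onto peptide substrate-coated wells. Reaction ran at 30 °C for 20 min. After washing, phosphopeptide was quantified with anti-phosphotyrosine antibody PY20. IC50 came from nonlinear regression of normalized data. Inhibition mode was assessed from dose–response curves at increasing ATP concentrations.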

[2] = tested on: Ba/F3-parental cells; assay: Parental IL3-dependent Ba/F3 cell proliferation; assay type: cell-based; settings: Mus musculus, BaF3, read-out: IC50 Ba/F3-parental
In short: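 Cell growth was read by [3H]-thymidine incorporation across a dose range of test compound. IC50 values come from nonlinear regression curve fitting of normalized data.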

[3] = tested on: Ba/F3 NPM/ALK cells; assay: Ba/F3 NPM/ALK cell proliferation; assay type: cell-based; settings: read-out: IC50 Ba/F3 NPM/ALK
In short: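 Ba/F3 cells stably expressing NPM/ALK variants were made by electroporation, selected with G418 (1 mg/mL), then selected again by IL3 withdrawal. Proliferation was measured by [3H]-thymidine incorporation across a dose range of test compound. IC50 was obtained by nonlinear regression of normalized data.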

Chain of recombinant ALK kinase domain (aa 1073–1410) (Q9UM73 1073-1410): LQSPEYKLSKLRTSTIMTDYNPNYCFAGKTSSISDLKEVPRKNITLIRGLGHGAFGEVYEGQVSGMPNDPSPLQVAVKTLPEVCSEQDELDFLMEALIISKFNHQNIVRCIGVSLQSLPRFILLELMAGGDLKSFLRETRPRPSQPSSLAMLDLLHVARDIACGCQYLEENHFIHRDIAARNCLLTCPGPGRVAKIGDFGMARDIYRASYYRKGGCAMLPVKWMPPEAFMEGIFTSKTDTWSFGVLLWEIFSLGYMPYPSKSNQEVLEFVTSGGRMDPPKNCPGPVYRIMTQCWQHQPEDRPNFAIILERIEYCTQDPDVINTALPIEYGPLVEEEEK

IC50 ALK ([1]; Table 2, 2,6-substituted compounds): inactive
Structure (SMILES): CCCC#Cc1ccc2c(n1)[nH]c1ccccc12 [Compound 34]

IC50 [3]: 2800 nM
Structure (SMILES): COc1ccc(-c2ccc3[nH]c4ncc(C=Cc5ccccc5)cc4c3c2)cc1 [Compound 102]
IC50 [2]: > 10000 nM

IC50 ALK ([1]; Table 3, 3-chloro-6-substituted compounds): inactive
Structure (SMILES): Clc1cnc2[nH]c3ccc(-c4ccc(N5CCOCC5)cn4)cc3c2c1 [Compound 67]
